Activity calls are given as the source filed them. No cut-off for these calls is given here. Numbered stars: 1 amine (or outer) side, 2 acyl side, 3 side chain; on linkers, the order of the positions; unused ones are H or OH. Square brackets hold non-standard residues; d marks the D form. Peptide text beside a SMILES is read from it. X4 = Cc1ccc(C[C@H](N)CN(CC(=O)[*:2])[*:1])cc1; X2 = N[C@@H](Cc1ccccc1)CN(CC(=O)[*:2])[*:1]; X3 = N[C@@H](CC1CCCCC1)CN(CC(=O)[*:2])[*:1]; Nphe = O=C(O)CNCc1ccccc1
Tests used:
[1] = species on record: Mus musculus; assay: Compound was tested for the antagonistic activity on mouse vas deferens using NC(1-13)NH2 as agonist; NA means Inactive up to 10 uM; assay type: functional, organism-based
In short: (§1)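 Electrically stimulated mouse vas deferens (Mg2+-free Krebs, 33 °C, 0.1 Hz, 1-ms pulses). Antagonist at 10 µM added 15 min before a cumulative NC(1-13)NH2 concentration-response curve. pKB calculated with the Gaddum-Schild equation, assuming a slope of 1, from the concentration ratio. Mean of at least 3 experiments, with 95% confidence limits.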

[2] = species on record: Mus musculus; assay: Compound was tested for agonistic activity against electrically evoked contraction (twitch response) in mouse vas deferens; NA means Inactive up to 10 uM; assay type: functional, organism-based
In short: (§2)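 Mouse vas deferens held in Mg2+-free Krebs at 33 °C under 0.3 g resting tension. Field stimulation through platinum electrodes with supramaximal 1-ms pulses at 0.1 Hz, twitches recorded isotonically. After about 2 h equilibration, cumulative concentration-response curves built in 0.5 log steps up to 10 µM. pEC50 taken as the concentration giving half-maximal effect. Mean of at least 3 experiments.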

[3] = species on record: Mus musculus; assay: Potency (Emax) against electrically evoked contraction (twitch response) in mouse vas deferens; NA means Inactive up to 10 uM; assay type: functional, organism-based; in short: as §2
[4] = biological target: Nociceptin receptor (Mus musculus, UniProt P35377); assay: Affinity to nociceptin receptors on mouse forebrain membranes by [3H]NC-NH2 displacement.
Sequence of Nociceptin receptor (P35377 whole entry): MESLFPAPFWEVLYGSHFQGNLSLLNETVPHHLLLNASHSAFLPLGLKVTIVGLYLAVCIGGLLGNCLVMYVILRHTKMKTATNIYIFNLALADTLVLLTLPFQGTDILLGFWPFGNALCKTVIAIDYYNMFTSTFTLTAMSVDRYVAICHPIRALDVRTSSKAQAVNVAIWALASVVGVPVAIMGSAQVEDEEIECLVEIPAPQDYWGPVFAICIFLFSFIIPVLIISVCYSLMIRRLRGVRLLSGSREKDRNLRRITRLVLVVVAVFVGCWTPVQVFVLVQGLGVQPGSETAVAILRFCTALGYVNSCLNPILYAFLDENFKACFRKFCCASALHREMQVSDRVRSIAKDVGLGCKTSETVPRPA
In short: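 Forebrain membranes from male Swiss mice (25-30 g), homogenized in 50 mM Tris HCl, 2 mM EDTA, 100 µM PMSF, pH 7.4, then preincubated 30 min at 37 °C. Bound ligand separated by GF/C filtration. Ki obtained by nonlinear least-squares fitting.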

[5] = species on record: Mus musculus; assay: Potency (Emax) against electrically evoked contraction (twitch response) in mouse vas deferens; assay type: functional; in short: as §2
[6] = species on record: Mus musculus; assay: Compound was tested for agonistic activity against electrically evoked contraction (twitch response) in mouse vas deferens; assay type: functional, organism-based; in short: as §2
[7] = species on record: Mus musculus; assay: Compound was tested for the antagonistic activity on mouse vas deferens using NC(1-13)NH2 as agonist; assay type: functional; in short: as §1

| Structure (SMILES) | pKB [1] | Log EC50 [2] | Emax [3] | Ki [4] [nM] | Emax [5] [%] | EC50 [6] [nM] | pKB [7] |
| --- | --- | --- | --- | --- | --- | --- | --- |
| C[C@H](NC(=O)CNC(=O)[C@@H](NC(=O)[C@H](Cc1ccccc1)NC(=O)CNC(=O)CNC(=O)CNCc1ccc(O)cc1)[C@@H](C)O)C(=O)N[C@@H](CCCN=C(N)N)C(=O)N[C@@H](CCCCN)C(=O)N[C@@H](CO)C(=O)N[C@@H](C)C(=O)N[C@@H](CCCN=C(N)N)C(=O)N[C@@H](CCCCN)C(N)=O | inactive | inactive | inactive | 3160 | – | – | – |
| Cc1ccc(C[C@H](N)C(=O)NCC(=O)NCC(=O)N[C@@H](Cc2ccccc2)C(=O)N[C@H](C(=O)NCC(=O)N[C@@H](C)C(=O)N[C@@H](CCCN=C(N)N)C(=O)N[C@@H](CCCCN)C(=O)N[C@@H](CO)C(=O)N[C@@H](C)C(=O)N[C@@H](CCCN=C(N)N)C(=O)N[C@@H](CCCCN)C(N)=O)[C@@H](C)O)cc1 | – | – | – | 200 | -70 | 2510 | – |
| C[C@H](NC(=O)CNC(=O)[C@@H](NC(=O)[C@H](Cc1ccccc1)NC(=O)CNC(=O)CNC[C@@H](N)Cc1ccccc1)[C@@H](C)O)C(=O)N[C@@H](CCCN=C(N)N)C(=O)N[C@@H](CCCCN)C(N)=O (H-[X2]GFTGARK-NH2) | – | inactive | inactive | > 10000 | – | – | 5.1 |
| C[C@H](NC(=O)CNC(=O)[C@@H](NC(=O)[C@H](Cc1ccccc1)NC(=O)CNC(=O)CNC(=O)CNCc1ccccc1)[C@@H](C)O)C(=O)N[C@@H](CCCN=C(N)N)C(=O)N[C@@H](CCCCN)C(=O)N[C@@H](CO)C(=O)N[C@@H](C)C(=O)N[C@@H](CCCN=C(N)N)C(=O)N[C@@H](CCCCN)C(N)=O | – | inactive | inactive | – | – | – | 6.4 |
| CC(C)C[C@H](NC(=O)[C@H](CCCCN)NC(=O)[C@H](CCCN=C(N)N)NC(=O)[C@H](C)NC(=O)[C@H](CO)NC(=O)[C@H](CCCCN)NC(=O)[C@H](CCCN=C(N)N)NC(=O)[C@H](C)NC(=O)CNC(=O)[C@@H](NC(=O)[C@H](Cc1ccccc1)NC(=O)CNC(=O)CNC[C@@H](N)Cc1ccccc1)[C@@H](C)O)C(=O)N[C@@H](C)C(=O)N[C@@H](CC(N)=O)C(=O)N[C@@H](CCC(N)=O)C(N)=O (H-[X2]GFTGARKSARKLANQ-NH2) | – | inactive | inactive | 20 | – | – | 7 |
| C[C@H](NC(=O)CNC(=O)[C@@H](NC(=O)[C@H](Cc1ccccc1)NC(=O)CNC(=O)CNC(=O)[C@@H](N)Cc1ccccc1)[C@@H](C)O)C(=O)N[C@@H](CCCNC(=N)N)C(=O)N[C@@H](CCCCN)C(=O)N[C@@H](CO)C(=O)N[C@@H](C)C(=O)N[C@@H](CCCNC(=N)N)C(=O)N[C@@H](CCCCN)C(N)=O | – | – | – | – | -84 | 15.8 | – |
| CC(C)C[C@H](N)C(=O)NCC(=O)NCC(=O)N[C@@H](Cc1ccccc1)C(=O)N[C@H](C(=O)NCC(=O)N[C@@H](C)C(=O)N[C@@H](CCCN=C(N)N)C(=O)N[C@@H](CCCCN)C(=O)N[C@@H](CO)C(=O)N[C@@H](C)C(=O)N[C@@H](CCCN=C(N)N)C(=O)N[C@@H](CCCCN)C(N)=O)[C@@H](C)O (H-LGGFTGARKSARK-NH2) | – | – | – | 2.51 | -80 | 25.1 | – |
| CC(C)CNCC(=O)NCC(=O)NCC(=O)N[C@@H](Cc1ccccc1)C(=O)N[C@H](C(=O)NCC(=O)N[C@@H](C)C(=O)N[C@@H](CCCN=C(N)N)C(=O)N[C@@H](CCCCN)C(=O)N[C@@H](CO)C(=O)N[C@@H](C)C(=O)N[C@@H](CCCN=C(N)N)C(=O)N[C@@H](CCCCN)C(N)=O)[C@@H](C)O | inactive | inactive | inactive | 2510 | – | – | – |
| C[C@H](NC(=O)CNC(=O)[C@@H](NC(=O)[C@H](Cc1ccccc1)NC(=O)CNC(=O)CNC(=O)[C@@H](N)Cc1ccc(O)cc1)[C@@H](C)O)C(=O)N[C@@H](CCCN=C(N)N)C(=O)N[C@@H](CCCCN)C(=O)N[C@@H](CO)C(=O)N[C@@H](C)C(=O)N[C@@H](CCCN=C(N)N)C(=O)N[C@@H](CCCCN)C(N)=O (H-YGGFTGARKSARK-NH2) | – | – | – | 3.98 | -89 | 25.1 | – |
| CC(C)C[C@H](NC(=O)[C@H](CCCCN)NC(=O)[C@H](CCCN=C(N)N)NC(=O)[C@H](C)NC(=O)[C@H](CO)NC(=O)[C@H](CCCCN)NC(=O)[C@H](CCCN=C(N)N)NC(=O)[C@H](C)NC(=O)CNC(=O)[C@@H](NC(=O)[C@H](Cc1ccccc1)NC(=O)CNC(=O)CNC(=O)CNCc1ccccc1)[C@@H](C)O)C(=O)N[C@@H](C)C(=O)N[C@@H](CC(N)=O)C(=O)N[C@@H](CCC(N)=O)C(N)=O | – | inactive | inactive | 126 | – | – | 6.3 |
| C[C@H](NC(=O)CNC(=O)[C@@H](NC(=O)[C@H](Cc1ccccc1)NC(=O)CNC(=O)CNC[C@@H](N)CC1CCCCC1)[C@@H](C)O)C(=O)N[C@@H](CCCN=C(N)N)C(=O)N[C@@H](CCCCN)C(=O)N[C@@H](CO)C(=O)N[C@@H](C)C(=O)N[C@@H](CCCN=C(N)N)C(=O)N[C@@H](CCCCN)C(N)=O (H-[X3]GFTGARKSARK-NH2) | inactive | inactive | inactive | 316 | – | – | – |
| C[C@H](NC(=O)CNC(=O)[C@@H](NC(=O)[C@H](Cc1ccccc1)NC(=O)CNC(=O)CNC[C@@H](N)Cc1ccccc1)[C@@H](C)O)C(=O)N[C@@H](CCCN=C(N)N)C(=O)N[C@@H](CCCCN)C(=O)N[C@@H](CO)C(=O)N[C@@H](C)C(=O)N[C@@H](CCCN=C(N)N)C(N)=O (H-[X2]GFTGARKSAR-NH2) | – | inactive | inactive | 398 | – | – | 5.2 |
| C[C@H](NC(=O)CNC(=O)[C@@H](NC(=O)[C@H](Cc1ccccc1)NC(=O)CNC(=O)CNC(=O)[C@@H](N)Cc1ccccc1)[C@@H](C)O)C(=O)N[C@@H](CCCN=C(N)N)C(=O)N[C@@H](CCCCN)C(N)=O (H-FGGFTGARK-NH2) | inactive | inactive | inactive | > 10000 | – | – | – |
| Cc1ccc(C[C@H](N)CNCC(=O)NCC(=O)N[C@@H](Cc2ccccc2)C(=O)N[C@H](C(=O)NCC(=O)N[C@@H](C)C(=O)N[C@@H](CCCN=C(N)N)C(=O)N[C@@H](CCCCN)C(=O)N[C@@H](CO)C(=O)N[C@@H](C)C(=O)N[C@@H](CCCN=C(N)N)C(=O)N[C@@H](CCCCN)C(N)=O)[C@@H](C)O)cc1 (H-[X4]GFTGARKSARK-NH2) | – | inactive | inactive | 631 | – | – | 5.7 |
| Cc1ccc(CNCC(=O)NCC(=O)NCC(=O)N[C@@H](Cc2ccccc2)C(=O)N[C@H](C(=O)NCC(=O)N[C@@H](C)C(=O)N[C@@H](CCCN=C(N)N)C(=O)N[C@@H](CCCCN)C(=O)N[C@@H](CO)C(=O)N[C@@H](C)C(=O)N[C@@H](CCCN=C(N)N)C(=O)N[C@@H](CCCCN)C(N)=O)[C@@H](C)O)cc1 | inactive | inactive | inactive | 2510 | – | – | – |
| C[C@H](NC(=O)CNC(=O)[C@@H](NC(=O)[C@H](Cc1ccccc1)NC(=O)CNC(=O)CNC(=O)CNCc1ccccc1)[C@@H](C)O)C(=O)N[C@@H](CCCN=C(N)N)C(=O)N[C@@H](CCCCN)C(=O)N[C@@H](CO)C(=O)N[C@@H](C)C(=O)N[C@@H](CCCN=C(N)N)C(N)=O (H-[Nphe]GGFTGARKSAR-NH2) | inactive | inactive | inactive | 3160 | – | – | – |
| C[C@H](NC(=O)CNC(=O)[C@@H](NC(=O)[C@H](Cc1ccccc1)NC(=O)CNC(=O)CNC(=O)CNCC1CCCCC1)[C@@H](C)O)C(=O)N[C@@H](CCCN=C(N)N)C(=O)N[C@@H](CCCCN)C(=O)N[C@@H](CO)C(=O)N[C@@H](C)C(=O)N[C@@H](CCCN=C(N)N)C(=O)N[C@@H](CCCCN)C(N)=O | inactive | inactive | inactive | 2510 | – | – | – |
| C[C@H](NC(=O)CNC(=O)[C@@H](NC(=O)[C@H](Cc1ccccc1)NC(=O)CNC(=O)CNC[C@@H](N)Cc1ccccc1)[C@@H](C)O)C(=O)N[C@@H](CCCN=C(N)N)C(=O)N[C@@H](CCCCN)C(=O)N[C@@H](CO)C(=O)N[C@@H](C)C(=O)N[C@@H](CCCN=C(N)N)C(=O)N[C@@H](CCCCN)C(N)=O (H-[X2]GFTGARKSARK-NH2) | – | inactive | inactive | 10 | – | – | 6.8 |
